PfM18AAP inh-1 = PfM18AAP enzyme inhibition; inhibition, % at 7.35 µM; recombinant PfM18AAP, H-Glu-NHMec fluorogenic cleavage; actives 1.2% (n = 290,000);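 active = inhibition above the campaign mean inhibition over all tested compounds plus 3 SD, cut at about 28% in these data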;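 also: 0% = plate median of test compound wells and 100% = 2 mM ZnCl2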
VIM-2 inhibitor = blocks Pseudomonas aeruginosa VIM-2 metallo-beta-lactamase; inhibition, % at 5.6 µM; AID 1527; purified VIM-2, nitrocefin hydrolysis, epi-absorbance fluorescence; actives 0.89% (n = 290,000);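 active = inhibition above the mean of all tested compounds plus 3 SD, cutoff set per screening run, cut at about 7.5% in these data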;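 also: red hydrolysis product quenches plate fluorescence so inhibitors raise well fluorescence; 0% = enzyme with DMSO and 100% = DMSO without enzyme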
IMP-1 inhibitor = inhibitors of Pseudomonas aeruginosa IMP-1 metallo-beta-lactamase. purified IMP-1, nitrocefin hydrolysis, epi-absorbance fluorescence. inhibition, % at 5.6 µM. actives 0.45% (n = 290,000);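 active = inhibition above the mean plus 3 SD of all compounds in the same screening run, cut at about 4.5% in these data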;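 also: 0% = IMP-1 with DMSO and 100% = DMSO wells lacking enzyme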
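system = purified recombinant IMP-1 beta-lactamase | amount = 0.2 nM IMP-1, as dispensed | medium = HEPES buffer pH 7.1 with ZnSO4 and Brij 35 | times = 25 °C, 15 min preincubation, 25 min reaction | detection = plate fluorescence quenching by hydrolysis product, ex 480/em 530 nm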
CTSL1 counter-1 = counter-screen for PFM18AAP inhibitors: inhibitors of F. hepatica cathepsin L1; recombinant F. hepatica cathepsin L1, Z-Leu-Arg-MCA fluorescence; inhibition, % at 5.96 µM; actives 0.49% (n = 300,000);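 active = inhibition above the mean of all tested compounds plus 3 SD, set per screening campaign, cut at about 17% in these data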;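 also: 0% = plate median of test compound wells and 100% = 1 µM Z-Phe-Ala-diazomethylketone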
PfM18AAP inh-2 = PfM18AAP inhibition, confirmation | shares compounds with PfM18AAP inh-1 | recombinant PfM18AAP, H-Glu-NHMec fluorogenic cleavage | inhibition, % at 7.35 µM | actives 28% (n = 2,400) | AID 2170;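 active = mean inhibition over replicate wells above the hit cutoff set for the earlier primary screen, cut at about 29% in these data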;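 also: 0% = median of test compound wells and 100% = 2 mM ZnCl2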
CTSL1 counter-2 = Cathepsin L (human) inhibition, confirmation; 2,400 tested, under 10 active; shares compounds with PfM18AAP inh-1; AID 2178; purified cathepsin L1, Z-Leu-Arg-MCA fluorescence; inhibition, % at 5.96 µM;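 active = average inhibition across replicates above the hit cutoff set in the earlier primary screen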;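 also: 0% = median of test compound wells and 100% = Z-Phe-Ala-diazomethylketone 1 µM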
Target sequence (P07711 whole entry, looked up): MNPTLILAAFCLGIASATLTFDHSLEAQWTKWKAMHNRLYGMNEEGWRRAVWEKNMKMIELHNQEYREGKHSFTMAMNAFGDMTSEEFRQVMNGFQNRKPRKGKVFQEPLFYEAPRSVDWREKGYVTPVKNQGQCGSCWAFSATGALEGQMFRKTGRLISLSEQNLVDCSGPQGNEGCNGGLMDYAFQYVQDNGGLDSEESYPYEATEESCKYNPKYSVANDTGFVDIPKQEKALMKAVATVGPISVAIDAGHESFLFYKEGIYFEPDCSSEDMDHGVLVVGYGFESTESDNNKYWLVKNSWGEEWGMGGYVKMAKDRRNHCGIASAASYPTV
* marks the source's active call; other numbers are inactive results; x = not tested or not shown. A selection: hits, their analogues and other compounds. The true share with any hit is near 2.7%.

SMILES	PfM18AAP inh-1	VIM-2 inhibitor	IMP-1 inhibitor	CTSL1 counter-1	PfM18AAP inh-2	CTSL1 counter-2
O=C1NC(=O)/C(=C\c2ccc(N3CCOCC3)o2)N1	37*	1	0	1	-30	-6
CCc1c(C)sc(NC(=O)c2noc(C)c2[N+](=O)[O-])c1C#N	37*	-2	-3	0	-36	-3
CCOC(=O)c1cnn(-c2ccc([N+](=O)[O-])cc2)c1N	1	-4	-3	-1	x	x
Cc1cccc(C(=O)n2cnnc2N)c1	45*	-1	-1	-3	56*	-1
CC1(C)CC2(CC(c3ccccc3F)c3ccc(O)c(O)c3O2)NC(=S)N1 (configuration not stated)	49*	-3	-1	-2	81*	5
COc1ccc(-c2cc(C)no2)cc1S(=O)(=O)NCC(C)c1ccccc1 (configuration not stated)	2	-2	-2	-3	x	x
CCC(C)Sc1ccc([C@@H]2[C@H]3C(=O)N(CC)C(=O)[C@H]3[C@]3(C(=O)OC)CCCCN23)cc1 (some centres not stated)	x	x	x	5	x	x
C/C(Cc1nnn(-c2cc(C)on2)n1)=N\O	0	-1	-1	-3	x	x
COc1ccccc1NC(=O)Cn1c(CCC(=O)O)ccc1-c1ccc(C)cc1	12	-3	-2	8	x	x
Cc1ccc(-c2n[nH]c(=O)c3ccccc23)cc1S(=O)(=O)NCCO	8	1	-1	0	x	x
Cc1ccc(NC(=O)COC(=O)/C=C/c2cccs2)c(C)c1	2	-1	-2	1	x	x
O=[N+]([O-])c1cccc(-c2n[nH]c(=S)n2-c2ccccc2)c1	12	-1	-3	2	x	x
CCN(CC)C(=O)c1ccc2c(c1)N(Cc1ccccc1)C(=O)CS2=O (configuration not stated)	54*	-1	-4	5	-25	-3
CC(=O)Nc1cccc(-c2nnc(SCC(=O)N3CCCCC3)n2C)c1	0	-6	-4	-2	x	x
Cc1nc(N2C(=O)C(=O)/C(=C(/O)c3ccccc3)C2c2ccco2)sc1C (configuration not stated)	38*	-1	-4	1	-29	2
Cc1cc(F)ccc1S(=O)(=O)Nc1ccccc1C(=O)Nc1ncn[nH]1	49*	-4	-5	2	48*	0
COc1ccc(-c2ccnc3ncnn23)cc1	3	-2	-2	4	x	x
Cc1cc(C)n(CCCNCC(O)c2ccccc2)n1 (configuration not stated)	17	-2	-1	2	x	x
CN(C)S(=O)(=O)c1cccc(NC(=O)CN2C(=O)NC(Cc3c[nH]c4ccccc34)C2=O)c1 (configuration not stated)	-10	-3	-4	-2	x	x
CCOC(=O)c1sc(=S)n(C)c1NC(=O)c1ccccc1C	35*	0	0	4	6	2
CCOC(=O)c1ccc(NC(=O)c2sc3nc(N4CCOCC4)c4c(c3c2N)CCCC4)cc1	42*	-1	0	1	-17	-2
CCCCCCn1c(SCC(=O)OC)nc2c1c(=O)[nH]c(=O)n2C	48*	-1	-2	4	23	-5
COC(=O)NCc1ccc(Cl)c(Cl)c1	-3	-4	-5	2	x	x
COc1ccc(/C(C)=N/Nc2nc3ccccc3nc2C)cc1OC	39*	-3	-2	5	-21	3
Cc1ccc(OCC(=O)n2cnnc2N)c(C)c1	57*	-1	-5	-3	54*	-4
SMILES	PfM18AAP inh-1	VIM-2 inhibitor	IMP-1 inhibitor	CTSL1 counter-1	PfM18AAP inh-2	CTSL1 counter-2
CN(C)/N=C/C=C1\CCC/C(=C\c2ccc(F)c(F)c2)C1=O	38*	-2	-1	-2	26	4
CCNc1nc(NCC)nc(OCCOC(=O)c2ccccc2)n1	-4	1	-1	2	x	x
C[n+]1cccc(C2C(C#N)=C(N)Oc3c2ccc2ccccc32)c1 (configuration not stated)	38*	3	0	7	-26	-6
C=CCn1c(-c2cccc(OC)c2OC)n[nH]c1=S	17	-1	-5	0	x	x
C[n+]1cccc2ccc3c(c21)OC(N)=C(C#N)C3c1ccccc1 (configuration not stated)	10	3	-2	4	x	x
C=CCc1cccc(CNc2c(C)cc(C)cc2C)c1O	-2	-1	0	3	x	x
